Data from ChEMBL document CHEMBL1782036, “Atovaquone derivatives as potent cytotoxic and apoptosis inducing agents” (Bioorg Med Chem Lett, 2009).

Experiments:
DU-145 [1] = experiment: Growth inhibition of human DU145 cells after 72 hrs by MTT assay; format: functional, cell-based; details: DU-145, 72 h
Procedure, shortened: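 Du145 human prostate carcinoma cells were screened by MTT cell-growth inhibition assay. IC50 values are means of three experiments.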

DU-145 [2] = experiment: Induction of apoptosis in human DU145 cells at 10 uM assessed as late apoptosis/ necrotic cells level after 72 hrs by AnnexinV conjugated 7- AAD staining by flow cytometry; format: functional
Procedure, shortened: (§1)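 Du145 cells were treated for 72 h and stained with Annexin V conjugate plus 7-AAD. Flow cytometry read PS externalization and membrane integrity, scoring cells as live (double negative), early apoptotic, or late apoptotic/necrotic (double positive). Untreated cells served as the control.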

DU-145 [3] = experiment: Induction of apoptosis in human DU145 cells at 10 uM assessed as dead cell level after 72 hrs by AnnexinV conjugated 7- AAD staining by flow cytometry; format: functional
Procedure, shortened: (§2)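 Du145 human prostate carcinoma cells exposed to compound for 72 h, then stained with Annexin V and 7-AAD and analysed by flow cytometry. Annexin V detects phosphatidylserine externalised to the outer membrane leaflet, and 7-AAD enters only membrane-compromised cells. Dead cells were those positive for both stains. Untreated cells served as control.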

DU-145 [4] = experiment: Induction of apoptosis in human DU145 cells at 5 uM assessed as late apoptosis/ necrotic cells level after 72 hrs by AnnexinV conjugated 7- AAD staining by flow cytometry; format: functional; procedure, shortened: as §1
MCF7 = experiment: Antiproliferative activity against human MCF7 cells after 72 hrs by MTT assay; format: functional, cell-based; details: MCF7, 72 h
DU-145 [5] = experiment: Induction of apoptosis in human DU145 cells at 10 uM assessed as live cell level after 72 hrs by AnnexinV conjugated 7- AAD staining by flow cytometry; format: functional; procedure, shortened: as §1
DU-145 [6] = experiment: Induction of apoptosis in human DU145 cells at 5 uM assessed as dead cell level after 72 hrs by AnnexinV conjugated 7- AAD staining by flow cytometry; format: functional; procedure, shortened: as §2
HT-29 = experiment: Antiproliferative activity against human HT-29 cells after 72 hrs by MTT assay; format: functional, cell-based; details: HT-29, 72 h
HT-1080 = experiment: Antiproliferative activity against human HT1080 cells after 72 hrs by MTT assay; format: functional, cell-based; details: HT-1080, 72 h
HeLa = experiment: Antiproliferative activity against human HeLa cells after 72 hrs by MTT assay; format: functional, cell-based
DU-145 [7] = experiment: Induction of apoptosis in human DU145 cells at 5 uM assessed as early apoptosis level after 72 hrs by AnnexinV conjugated 7- AAD staining by flow cytometry; format: functional; procedure, shortened: as §1
SGC-7901 = experiment: Antiproliferative activity against human SGC7901 cells after 72 hrs by MTT assay; format: functional, cell-based; details: SGC-7901, 72 h
A549 = experiment: Antiproliferative activity against human A549 cells after 72 hrs by MTT assay; format: functional, cell-based; details: A549, 72 h
IMR-90 = experiment: Antiproliferative activity against human IMR90 cells after 72 hrs by MTT assay; format: cell-based; details: IMR-90, 72 h
U-251 = experiment: Antiproliferative activity against human U251 cells after 72 hrs by MTT assay; format: functional, cell-based; details: U-251, 72 h
DU-145 [8] = experiment: Induction of apoptosis in human DU145 cells at 10 uM assessed as early apoptosis level after 72 hrs by AnnexinV conjugated 7- AAD staining by flow cytometry; format: functional; procedure, shortened: as §1
[9] = Antiproliferative activity against human L78 cells after 72 hrs by MTT assay; format: functional, cell-based; details: L78, 72 h
HepG2 = experiment: Antiproliferative activity against human HepG2 cells after 72 hrs by MTT assay; format: functional, cell-based; details: HepG2, 72 h
DU-145 [10] = experiment: Induction of apoptosis in human DU145 cells at 5 uM assessed as live cell level after 72 hrs by AnnexinV conjugated 7- AAD staining by flow cytometry; format: functional; procedure, shortened: as §1
MOLT-4 = experiment: Antiproliferative activity against human MOLT4 cells after 72 hrs by MTT assay; format: functional, cell-based; details: MOLT-4, 72 h
KB = experiment: Antiproliferative activity against human KB cells after 72 hrs by MTT assay; format: functional, cell-based
OS-RC-2 = experiment: Antiproliferative activity against human OS-RC2 cells after 72 hrs by MTT assay; format: functional, cell-based; details: OS-RC-2, 72 h

SMILES: O=C1C=C(N2CCN(c3ccc(Cl)cc3)CC2)C(=O)c2ccccc21
- IC50 (DU-145 [1]): 29.5 µM

SMILES: O=C1C=C(N2CCC(c3ccccc3)CC2)C(=O)c2ccccc21
- IC50 (DU-145 [1]): 6 µM

SMILES: Cc1ccccc1N1CCN(C2=CC(=O)c3cccc(O)c3C2=O)CC1
- Activity (DU-145 [2]): 59.33%
- Activity (DU-145 [3]): 3.64%
- Activity (DU-145 [4]): 15.49%
- IC50 (MCF7): 9.7 µM
- Activity (DU-145 [5]): 18.75%
- IC50 (DU-145 [1]): 2.3 µM
- Activity (DU-145 [6]): 11.08%
- IC50 (HT-29): 2.8 µM
- IC50 (HT-1080): 11 µM
- IC50 (HeLa): 7.2 µM
- Activity (DU-145 [7]): 3.89%
- IC50 (SGC-7901): 5.3 µM
- IC50 (A549): 5.3 µM
- IC50 (IMR-90): > 50 µM
- IC50 (U-251): 10.2 µM
- Activity (DU-145 [8]): 18.28%
- IC50 [9]: 15.1 µM
- IC50 (HepG2): 10.3 µM
- Activity (DU-145 [10]): 69.54%
- IC50 (MOLT-4): > 50 µM
- IC50 (KB): 6.6 µM
- IC50 (OS-RC-2): 4.4 µM

SMILES: Cc1ccccc1C1CCN(C2=CC(=O)c3cccc(O)c3C2=O)CC1
- Activity (DU-145 [2]): 84.32%
- Activity (DU-145 [3]): 0.42%
- Activity (DU-145 [4]): 34.39%
- IC50 (MCF7): 8.9 µM
- Activity (DU-145 [5]): 0.96%
- IC50 (DU-145 [1]): 2.5 µM
- Activity (DU-145 [6]): 3.9%
- IC50 (HT-29): 6.7 µM
- IC50 (HT-1080): > 50 µM
- IC50 (HeLa): 9.7 µM
- Activity (DU-145 [7]): 10.31%
- IC50 (SGC-7901): 3.9 µM
- IC50 (A549): 5.2 µM
- IC50 (IMR-90): > 50 µM
- IC50 (U-251): 30.4 µM
- Activity (DU-145 [8]): 14.31%
- IC50 [9]: 4.4 µM
- IC50 (HepG2): 16.6 µM
- Activity (DU-145 [10]): 51.4%
- IC50 (MOLT-4): > 50 µM
- IC50 (KB): 4.4 µM
- IC50 (OS-RC-2): 3.2 µM

SMILES: O=C1C=C(N2CCN(c3ccc(F)c(Cl)c3)CC2)C(=O)c2ccccc21
- IC50 (DU-145 [1]): 32.2 µM

SMILES: COc1cc(OC)cc(N2CCN(C3=CC(=O)c4ccccc4C3=O)CC2)c1
- IC50 (DU-145 [1]): 14.9 µM

SMILES: COc1cc(N2CCN(C3=CC(=O)c4ccccc4C3=O)CC2)cc(OC)c1OC
- IC50 (DU-145 [1]): 11.6 µM

SMILES: O=C1C=C(N2CCN(c3ccc(F)cc3)CC2)C(=O)c2c(O)cccc21
- IC50 (DU-145 [1]): 8.4 µM

SMILES: O=C1C=C(N2CCN(c3ccccc3Cl)CC2)C(=O)c2ccccc21
- Activity (DU-145 [2]): 9.71%
- Activity (DU-145 [3]): 3.1%
- Activity (DU-145 [4]): 3.65%
- IC50 (MCF7): 10.3 µM
- Activity (DU-145 [5]): 85.3%
- IC50 (DU-145 [1]): 2.9 µM
- Activity (DU-145 [6]): 3.99%
- IC50 (HT-29): 18.9 µM
- IC50 (HT-1080): 15.4 µM
- IC50 (HeLa): 11.3 µM
- Activity (DU-145 [7]): 1.01%
- IC50 (SGC-7901): 41.8 µM
- IC50 (A549): 10.3 µM
- IC50 (IMR-90): > 50 µM
- IC50 (U-251): 30.8 µM
- Activity (DU-145 [8]): 1.89%
- IC50 [9]: 28.8 µM
- IC50 (HepG2): 11.1 µM
- Activity (DU-145 [10]): 91.36%
- IC50 (MOLT-4): > 50 µM
- IC50 (KB): 3.7 µM
- IC50 (OS-RC-2): 8.9 µM

SMILES: O=C1C=C(N2CCN(c3ccc(F)cc3)CC2)C(=O)c2ccccc21
- IC50 (DU-145 [1]): 11.7 µM

SMILES: O=C1C(O)=C([C@H]2CC[C@H](c3ccc(Cl)cc3)CC2)C(=O)c2ccccc21 [ATOVAQUONE]
- IC50 (DU-145 [1]): 29.3 µM

SMILES: O=C1C=C(N2CCN(c3ccc(Br)cc3)CC2)C(=O)c2ccccc21
- IC50 (DU-145 [1]): > 50 µM

SMILES: O=C1C=C(N2CCN(c3ccccc3Cl)CC2)C(=O)c2c(O)cccc21
- IC50 (MCF7): 23.8 µM
- IC50 (DU-145 [1]): 2.3 µM
- IC50 (HT-29): 1.4 µM
- IC50 (HT-1080): 5.8 µM
- IC50 (HeLa): 7.2 µM
- IC50 (SGC-7901): 8.2 µM
- IC50 (A549): 4.5 µM
- IC50 (IMR-90): 16.9 µM
- IC50 (U-251): 8 µM
- IC50 [9]: 5.2 µM
- IC50 (HepG2): 7.7 µM
- IC50 (MOLT-4): 27.6 µM
- IC50 (KB): 4.4 µM
- IC50 (OS-RC-2): 2.5 µM

SMILES: O=C1C=C(N2CCN(c3ccccc3)CC2)C(=O)c2c(O)ccc(O)c21
- Activity (DU-145 [2]): 84.76%
- Activity (DU-145 [3]): 0.53%
- Activity (DU-145 [4]): 71.34%
- IC50 (MCF7): 3 µM
- Activity (DU-145 [5]): 0.95%
- IC50 (DU-145 [1]): 1.3 µM
- Activity (DU-145 [6]): 1.39%
- IC50 (HT-29): 2.6 µM
- IC50 (HT-1080): 2.8 µM
- IC50 (HeLa): 2.1 µM
- Activity (DU-145 [7]): 19.8%
- IC50 (SGC-7901): 2.5 µM
- IC50 (A549): 1.7 µM
- IC50 (IMR-90): > 50 µM
- IC50 (U-251): 6.1 µM
- Activity (DU-145 [8]): 13.77%
- IC50 [9]: 1.9 µM
- IC50 (HepG2): 5.4 µM
- Activity (DU-145 [10]): 7.48%
- IC50 (MOLT-4): > 50 µM
- IC50 (KB): 1.4 µM
- IC50 (OS-RC-2): 1.5 µM

SMILES: Cc1cccc(N2CCN(C3=CC(=O)c4ccccc4C3=O)CC2)c1
- IC50 (DU-145 [1]): 7.4 µM

SMILES: O=C1C=C(N2CCN(c3cccc(Cl)c3)CC2)C(=O)c2ccccc21
- IC50 (DU-145 [1]): 8.3 µM
